Results from ChEMBL document CHEMBL1148855, “Synthesis and antibacterial activity of 4,5,6,7-tetrahydro-thieno[3,2-c]pyridine quinolones” (2007).
Values after ≈ are worked out from the molar mass of the structure shown.

How the values were obtained:
Format in all cases: functional
Bacillus subtilis = assay: Antibacterial activity against Bacillus subtilis ATCC 6633 by micro-broth dilution method
How it was run: (§1)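 MIC taken as the lowest concentration giving 90% inhibition of bacterial growth. Determined by microbroth dilution following National Committee (NCCLS) guidance, with each value determined in triplicate.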

[1] = tested on: Staphylococcus epidermidis; assay: Antibacterial activity against Staphylococcus epidermidis ATCC 12228 by micro-broth dilution method; how it was run: as §1
Staphylococcus aureus [2] = assay: Antibacterial activity against Staphylococcus aureus ATCC 33591 by micro-broth dilution method; how it was run: as §1
Enterococcus faecalis [3] = assay: Antibacterial activity against Enterococcus faecalis ATCC 29212 by micro-broth dilution method; how it was run: as §1
Pseudomonas aeruginosa = assay: Antibacterial activity against Pseudomonas aeruginosa ATCC 27853 by micro-broth dilution method; how it was run: as §1
Klebsiella pneumoniae = assay: Antibacterial activity against Klebsiella pneumoniae ATCC 10031 by micro-broth dilution method; how it was run: as §1
Escherichia coli = assay: Antibacterial activity against Escherichia coli ATCC 25922 by micro-broth dilution method; how it was run: as §1
Staphylococcus aureus [4] = assay: Antibacterial activity against Staphylococcus aureus ATCC 25923 by micro-broth dilution method; how it was run: as §1
Staphylococcus aureus [5] = assay: Antibacterial activity against Staphylococcus aureus ATCC 29213 by micro-broth dilution method; how it was run: as §1
Staphylococcus aureus [6] = assay: Antibacterial activity against Staphylococcus aureus ATCC 33592 by micro-broth dilution method; how it was run: as §1
Staphylococcus aureus [7] = assay: Antibacterial activity against methicillin-resistant Staphylococcus aureus ATCC 700699 by micro-broth dilution method
How it was run: (§2)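 Microbroth dilution run per National Committee guidelines; MIC taken as the concentration giving 90% inhibition of bacterial growth. Tested within a broader panel of susceptible and resistant Gram-positive strains. Reported values come from triplicate determinations.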

Staphylococcus aureus [8] = assay: Antibacterial activity against linezolid-resistant Staphylococcus aureus NRS 119 by microbroth dilution method; how it was run: as §2
Enterococcus faecalis [9] = assay: Antibacterial activity against Enterococcus faecalis ATCC 14506 by microbroth dilution method; how it was run: as §1
Enterococcus faecalis [10] = assay: Antibacterial activity against vancomycin-resistant Enterococcus faecalis ATCC 700802 by micro-broth dilution method; how it was run: as §2
Enterococcus faecium = assay: Antibacterial activity against vancomycin-resistant Enterococcus faecium ATCC 700221 by microbroth dilution method; how it was run: as §2
Streptococcus pneumoniae = assay: Antibacterial activity against penicillin-resistant Streptococcus pneumoniae ATCC 700904 by micro-broth dilution method; how it was run: as §2

Row | Structure (SMILES) | MIC (Bacillus subtilis) | MIC [1] | MIC (Staphylococcus aureus [2]) | MIC (Enterococcus faecalis [3]) | MIC (Pseudomonas aeruginosa) | MIC (Klebsiella pneumoniae) | MIC (Escherichia coli) | MIC (Staphylococcus aureus [4]) | MIC (Staphylococcus aureus [5]) | MIC (Staphylococcus aureus [6]) | MIC (Staphylococcus aureus [7]) | MIC (Staphylococcus aureus [8]) | MIC (Enterococcus faecalis [9]) | MIC (Enterococcus faecalis [10]) | MIC (Enterococcus faecium) | MIC (Streptococcus pneumoniae)
1 | COc1c(N2CCc3sc(Br)cc3C2)c(F)cc2c(=O)c(C(=O)O)cn(C3CC3)c12 | ≤ 0.12 µg/mL | ≤ 0.12 µg/mL | 1 µg/mL (≈ 2.03 µM) | 0.5 µg/mL (≈ 1.01 µM) | > 16 µg/mL | 4 µg/mL (≈ 8.11 µM) | 2 µg/mL (≈ 4.05 µM) | 2 µg/mL (≈ 4.05 µM) | 4 µg/mL (≈ 8.11 µM) | 2 µg/mL (≈ 4.05 µM) | > 16 µg/mL | > 16 µg/mL | > 16 µg/mL | > 16 µg/mL | > 16 µg/mL | 8 µg/mL (≈ 16.2 µM)
2 | COc1c(N2CCc3sc(C=O)cc3C2)c(F)cc2c(=O)c(C(=O)O)cn(C3CC3)c12 | ≤ 0.12 µg/mL | ≤ 0.12 µg/mL | ≤ 0.12 µg/mL | ≤ 0.12 µg/mL | 8 µg/mL (≈ 18.1 µM) | ≤ 0.12 µg/mL | 0.25 µg/mL (≈ 0.565 µM) | ≤ 0.125 µg/mL | ≤ 0.125 µg/mL | ≤ 0.25 µg/mL | 0.5 µg/mL (≈ 1.13 µM) | ≤ 0.12 µg/mL | 2 µg/mL (≈ 4.52 µM) | 0.25 µg/mL (≈ 0.565 µM) | > 16 µg/mL | ≤ 0.12 µg/mL
3 | COc1c(N2CCc3sc(CO)cc3C2)c(F)cc2c(=O)c(C(=O)O)cn(C3CC3)c12 | ≤ 0.12 µg/mL | > 16 µg/mL | 2 µg/mL (≈ 4.5 µM) | 0.5 µg/mL (≈ 1.12 µM) | 16 µg/mL (≈ 36 µM) | ≤ 0.12 µg/mL | 0.25 µg/mL (≈ 0.562 µM) | 2 µg/mL (≈ 4.5 µM) | 2 µg/mL (≈ 4.5 µM) |  | 2 µg/mL (≈ 4.5 µM) | 0.5 µg/mL (≈ 1.12 µM) |  | 0.25 µg/mL (≈ 0.562 µM) |  | ≤ 0.12 µg/mL
4 | COc1c(N2CCc3sccc3C2)c(F)cc2c(=O)c(C(=O)O)cn(C3CC3)c12 | ≤ 0.12 µg/mL | > 16 µg/mL | ≤ 0.12 µg/mL | 2 µg/mL (≈ 4.83 µM) | > 16 µg/mL | 0.25 µg/mL (≈ 0.603 µM) | ≤ 0.12 µg/mL | ≤ 0.125 µg/mL | ≤ 0.125 µg/mL | 0.25 µg/mL (≈ 0.603 µM) | 2 µg/mL (≈ 4.83 µM) | > 16 µg/mL | 0.25 µg/mL (≈ 0.603 µM) | ≤ 0.125 µg/mL | 16 µg/mL (≈ 38.6 µM) | ≤ 0.125 µg/mL
5 | COc1c(N2CCc3sc(C(=O)O)cc3C2)c(F)cc2c(=O)c(C(=O)O)cn(C3CC3)c12 | 0.5 µg/mL (≈ 1.09 µM) | 1 µg/mL (≈ 2.18 µM) | 2 µg/mL (≈ 4.36 µM) | 8 µg/mL (≈ 17.4 µM) | > 16 µg/mL | 2 µg/mL (≈ 4.36 µM) | 8 µg/mL (≈ 17.4 µM) | 2 µg/mL (≈ 4.36 µM) | 2 µg/mL (≈ 4.36 µM) | 0.5 µg/mL (≈ 1.09 µM) | > 16 µg/mL | > 16 µg/mL | > 16 µg/mL | 16 µg/mL (≈ 34.9 µM) | > 16 µg/mL | 1 µg/mL (≈ 2.18 µM)
6 | COc1c(N2CCc3sccc3C2)c(F)c([N+](=O)[O-])c2c(=O)c(C(=O)O)cn(C3CC3)c12 | 0.25 µg/mL (≈ 0.544 µM) | 2 µg/mL (≈ 4.35 µM) | 8 µg/mL (≈ 17.4 µM) |  | > 16 µg/mL |  | 16 µg/mL (≈ 34.8 µM) |  |  |  |  |  |  |  |  | 
7 | O=C(O)c1cn(C2CC2)c2cc(N3CCc4sccc4C3)c(F)cc2c1=O | ≤ 0.12 µg/mL | 8 µg/mL (≈ 20.8 µM) | 4 µg/mL (≈ 10.4 µM) |  | > 16 µg/mL | ≤ 0.12 µg/mL | 0.25 µg/mL (≈ 0.65 µM) | 1 µg/mL (≈ 2.6 µM) | 4 µg/mL (≈ 10.4 µM) | 1 µg/mL (≈ 2.6 µM) | > 16 µg/mL | > 16 µg/mL | 16 µg/mL (≈ 41.6 µM) | 4 µg/mL (≈ 10.4 µM) | > 16 µg/mL | 0.25 µg/mL (≈ 0.65 µM)
8 | Nc1c(F)c(N2CCc3sccc3C2)c(F)c2c1c(=O)c(C(=O)O)cn2C1CC1 | ≤ 0.12 µg/mL | 16 µg/mL (≈ 38.3 µM) | 4 µg/mL (≈ 9.58 µM) | > 16 µg/mL | > 16 µg/mL | 4 µg/mL (≈ 9.58 µM) | 0.25 µg/mL (≈ 0.599 µM) | 4 µg/mL (≈ 9.58 µM) | 8 µg/mL (≈ 19.2 µM) | 4 µg/mL (≈ 9.58 µM) | > 16 µg/mL | > 16 µg/mL | > 16 µg/mL | 16 µg/mL (≈ 38.3 µM) | > 16 µg/mL | 2 µg/mL (≈ 4.79 µM)
